Results: ChEMBL document CHEMBL5653631, “A Potent and Selective ULK1 Inhibitor Suppresses Autophagy and Sensitizes Cancer Cells to Nutrient Stress” (iScience, 2018)

Columns and labels:
[1] = molecular target: T1, Ephrin type-B receptor 4 (Homo sapiens) (UniProt P54760); assay: Inhibition of human recombinant EphB4 at 40 nM in presence of ATP by radiometric assay relative to control
T1 sequence (whole entry): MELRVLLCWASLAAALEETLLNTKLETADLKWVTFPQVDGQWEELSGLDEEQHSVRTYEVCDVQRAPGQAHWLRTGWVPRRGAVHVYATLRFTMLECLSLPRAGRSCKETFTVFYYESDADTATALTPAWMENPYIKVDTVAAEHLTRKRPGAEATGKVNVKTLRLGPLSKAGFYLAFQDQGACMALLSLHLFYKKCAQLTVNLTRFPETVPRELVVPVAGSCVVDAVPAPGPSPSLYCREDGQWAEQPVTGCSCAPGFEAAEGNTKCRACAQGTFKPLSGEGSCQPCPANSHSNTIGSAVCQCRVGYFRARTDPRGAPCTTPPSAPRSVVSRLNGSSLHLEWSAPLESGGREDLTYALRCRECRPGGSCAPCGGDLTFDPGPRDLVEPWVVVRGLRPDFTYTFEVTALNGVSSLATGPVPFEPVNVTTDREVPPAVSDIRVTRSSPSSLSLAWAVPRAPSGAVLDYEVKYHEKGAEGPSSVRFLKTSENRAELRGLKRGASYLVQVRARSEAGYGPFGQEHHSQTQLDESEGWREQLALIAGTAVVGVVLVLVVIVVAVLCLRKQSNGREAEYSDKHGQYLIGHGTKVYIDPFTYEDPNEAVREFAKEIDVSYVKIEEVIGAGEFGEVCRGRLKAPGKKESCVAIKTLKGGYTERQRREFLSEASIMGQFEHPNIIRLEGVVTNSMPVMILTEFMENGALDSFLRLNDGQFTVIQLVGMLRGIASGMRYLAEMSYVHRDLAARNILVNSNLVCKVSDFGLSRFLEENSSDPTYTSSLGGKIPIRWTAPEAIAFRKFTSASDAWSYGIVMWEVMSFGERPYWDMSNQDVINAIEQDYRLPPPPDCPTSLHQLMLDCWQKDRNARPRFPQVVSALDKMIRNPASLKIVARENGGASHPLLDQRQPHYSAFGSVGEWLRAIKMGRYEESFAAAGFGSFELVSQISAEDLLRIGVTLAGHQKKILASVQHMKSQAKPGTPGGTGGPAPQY

[2] = molecular target: Serine/threonine-protein kinase Chk2 (Homo sapiens) (UniProt O96017); assay: Inhibition of human recombinant CHK2 at 40 nM related to control ULK1
[3] = molecular target: T2, Serine/threonine-protein kinase TAO2 (Homo sapiens) (UniProt Q9UL54); assay: Inhibition of human recombinant TAO2 at 40 nM related to control ULK1
T2 sequence (whole entry): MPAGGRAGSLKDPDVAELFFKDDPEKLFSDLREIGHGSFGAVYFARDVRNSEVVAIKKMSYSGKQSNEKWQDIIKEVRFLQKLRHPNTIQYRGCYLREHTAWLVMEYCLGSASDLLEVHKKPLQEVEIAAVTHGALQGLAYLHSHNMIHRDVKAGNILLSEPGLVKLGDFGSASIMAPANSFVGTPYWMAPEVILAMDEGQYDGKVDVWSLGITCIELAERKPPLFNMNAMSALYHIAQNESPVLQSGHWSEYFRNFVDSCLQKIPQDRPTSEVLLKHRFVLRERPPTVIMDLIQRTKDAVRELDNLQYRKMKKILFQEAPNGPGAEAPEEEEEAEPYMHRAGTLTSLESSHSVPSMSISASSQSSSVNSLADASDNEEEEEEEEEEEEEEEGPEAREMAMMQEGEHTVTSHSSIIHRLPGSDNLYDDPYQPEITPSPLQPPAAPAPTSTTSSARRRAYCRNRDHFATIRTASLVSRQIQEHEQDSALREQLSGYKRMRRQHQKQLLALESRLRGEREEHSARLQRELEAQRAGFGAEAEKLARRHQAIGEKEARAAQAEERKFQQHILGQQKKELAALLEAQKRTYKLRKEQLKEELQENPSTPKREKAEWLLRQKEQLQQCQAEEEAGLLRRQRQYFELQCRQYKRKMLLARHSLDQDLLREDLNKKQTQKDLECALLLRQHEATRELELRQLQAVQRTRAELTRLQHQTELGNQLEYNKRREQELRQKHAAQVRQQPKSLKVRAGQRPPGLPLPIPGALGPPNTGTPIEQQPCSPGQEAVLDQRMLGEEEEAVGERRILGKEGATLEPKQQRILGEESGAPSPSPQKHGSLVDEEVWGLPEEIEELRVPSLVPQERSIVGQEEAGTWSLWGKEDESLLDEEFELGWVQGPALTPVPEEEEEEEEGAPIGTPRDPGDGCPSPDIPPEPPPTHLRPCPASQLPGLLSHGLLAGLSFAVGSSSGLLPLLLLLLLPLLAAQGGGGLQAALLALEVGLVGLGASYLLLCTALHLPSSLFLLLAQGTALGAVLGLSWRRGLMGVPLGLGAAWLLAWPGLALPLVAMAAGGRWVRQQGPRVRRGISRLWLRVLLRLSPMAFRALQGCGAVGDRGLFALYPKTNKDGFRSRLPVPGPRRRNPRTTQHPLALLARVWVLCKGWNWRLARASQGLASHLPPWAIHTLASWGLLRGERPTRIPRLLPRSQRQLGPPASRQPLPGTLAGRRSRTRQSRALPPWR

[4] = molecular target: Cell division cycle 7-related protein kinase (Homo sapiens) (UniProt O00311); assay: Inhibition of human recombinant CDC7 at 500 nM in presence of ATP by radiometric assay relative to control
[5] = molecular target: Tyrosine-protein kinase Lck (Homo sapiens) (UniProt P06239); assay: Inhibition of human recombinant LCK at 500 nM related to control ULK1
[6] = molecular target: Tyrosine-protein kinase Blk (Homo sapiens) (UniProt P51451); assay: Inhibition of human recombinant BLK at 15 nM in presence of ATP by radiometric assay relative to control
Summary of the method: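 Part of a radiometric in vitro activity panel of 327 recombinant human kinases. Each kinase was tested in duplicate at one inhibitor concentration. Activity remaining was expressed as a percentage of the vehicle control, and percent inhibition was taken as 100 minus that value.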

[7] = molecular target: Serine/threonine-protein kinase N2 (Homo sapiens) (UniProt Q16513); assay: Inhibition of human recombinant PKN2 at 15 nM in presence of ATP by radiometric assay relative to control
[8] = molecular target: TRAF2 and NCK-interacting protein kinase (Homo sapiens) (UniProt Q9UKE5); assay: Inhibition of human recombinant TNIK at 15 nM in presence of ATP by radiometric assay relative to control
TRAF2 and NCK-interacting protein kinase (Homo sapiens), sequence (Q9UKE5 whole entry, looked up): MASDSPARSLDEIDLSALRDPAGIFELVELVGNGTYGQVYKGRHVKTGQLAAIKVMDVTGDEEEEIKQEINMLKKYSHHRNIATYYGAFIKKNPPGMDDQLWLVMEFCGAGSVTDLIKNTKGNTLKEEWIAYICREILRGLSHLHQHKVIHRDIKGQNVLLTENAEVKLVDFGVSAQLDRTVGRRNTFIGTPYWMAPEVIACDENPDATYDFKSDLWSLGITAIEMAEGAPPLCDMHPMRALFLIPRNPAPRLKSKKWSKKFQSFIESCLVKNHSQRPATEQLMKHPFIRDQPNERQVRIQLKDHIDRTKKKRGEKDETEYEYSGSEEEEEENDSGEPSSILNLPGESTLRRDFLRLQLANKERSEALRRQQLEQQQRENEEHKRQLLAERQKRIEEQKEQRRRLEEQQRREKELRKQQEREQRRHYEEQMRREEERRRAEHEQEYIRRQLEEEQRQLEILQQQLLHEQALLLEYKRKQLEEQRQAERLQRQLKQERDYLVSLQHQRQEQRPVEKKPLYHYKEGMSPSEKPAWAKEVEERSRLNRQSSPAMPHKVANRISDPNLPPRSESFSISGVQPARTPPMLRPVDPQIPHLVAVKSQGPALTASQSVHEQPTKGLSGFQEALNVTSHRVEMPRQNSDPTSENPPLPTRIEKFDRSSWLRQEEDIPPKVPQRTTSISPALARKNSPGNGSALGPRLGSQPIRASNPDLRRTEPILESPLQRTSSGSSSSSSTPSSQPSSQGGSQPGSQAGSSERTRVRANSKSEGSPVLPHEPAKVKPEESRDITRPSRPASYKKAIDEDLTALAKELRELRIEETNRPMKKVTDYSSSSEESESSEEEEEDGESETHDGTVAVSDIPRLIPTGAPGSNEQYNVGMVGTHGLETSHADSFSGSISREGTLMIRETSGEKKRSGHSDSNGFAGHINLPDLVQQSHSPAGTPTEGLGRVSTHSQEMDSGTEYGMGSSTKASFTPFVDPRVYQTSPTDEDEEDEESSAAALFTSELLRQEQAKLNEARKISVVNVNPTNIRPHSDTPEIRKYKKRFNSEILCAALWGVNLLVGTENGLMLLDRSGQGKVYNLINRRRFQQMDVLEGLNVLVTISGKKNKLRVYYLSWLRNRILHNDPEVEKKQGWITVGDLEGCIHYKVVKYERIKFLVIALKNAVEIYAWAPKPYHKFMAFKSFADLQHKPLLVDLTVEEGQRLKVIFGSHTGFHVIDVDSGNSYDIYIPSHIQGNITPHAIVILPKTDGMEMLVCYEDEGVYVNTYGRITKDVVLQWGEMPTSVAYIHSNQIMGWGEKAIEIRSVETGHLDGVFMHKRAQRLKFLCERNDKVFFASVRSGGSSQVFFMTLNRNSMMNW

Cell division cycle 7-related protein kinase (Homo sapiens), sequence (O00311 whole entry, looked up): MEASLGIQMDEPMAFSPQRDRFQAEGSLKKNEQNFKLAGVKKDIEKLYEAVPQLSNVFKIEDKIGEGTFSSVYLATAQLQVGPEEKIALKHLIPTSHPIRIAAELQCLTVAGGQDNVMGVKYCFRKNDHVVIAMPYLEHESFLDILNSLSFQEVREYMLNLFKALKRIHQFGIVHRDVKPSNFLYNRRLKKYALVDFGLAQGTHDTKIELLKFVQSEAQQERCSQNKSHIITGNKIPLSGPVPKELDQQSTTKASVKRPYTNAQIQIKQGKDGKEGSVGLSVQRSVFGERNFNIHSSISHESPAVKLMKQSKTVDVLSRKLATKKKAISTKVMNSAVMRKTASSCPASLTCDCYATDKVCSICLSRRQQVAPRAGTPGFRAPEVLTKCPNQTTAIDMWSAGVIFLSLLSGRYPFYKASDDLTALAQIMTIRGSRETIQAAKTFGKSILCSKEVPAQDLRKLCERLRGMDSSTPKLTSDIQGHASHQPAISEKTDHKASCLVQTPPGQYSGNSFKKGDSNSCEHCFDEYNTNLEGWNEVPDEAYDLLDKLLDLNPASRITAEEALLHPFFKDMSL
Tyrosine-protein kinase Blk (Homo sapiens), sequence (P51451 2-505 limits assumed): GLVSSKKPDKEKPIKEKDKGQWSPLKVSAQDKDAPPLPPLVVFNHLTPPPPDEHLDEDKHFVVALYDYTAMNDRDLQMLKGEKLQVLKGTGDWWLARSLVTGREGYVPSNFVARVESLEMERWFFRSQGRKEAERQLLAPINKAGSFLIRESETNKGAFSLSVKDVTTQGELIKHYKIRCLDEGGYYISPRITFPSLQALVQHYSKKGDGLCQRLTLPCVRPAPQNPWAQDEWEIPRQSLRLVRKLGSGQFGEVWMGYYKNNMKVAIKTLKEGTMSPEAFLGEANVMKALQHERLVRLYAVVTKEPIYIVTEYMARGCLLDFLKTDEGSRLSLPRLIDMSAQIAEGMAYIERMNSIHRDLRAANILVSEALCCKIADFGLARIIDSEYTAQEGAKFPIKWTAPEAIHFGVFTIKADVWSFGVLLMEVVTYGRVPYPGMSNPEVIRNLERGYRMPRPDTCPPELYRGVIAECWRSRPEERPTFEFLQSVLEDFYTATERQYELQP
Tyrosine-protein kinase Lck (Homo sapiens), sequence (P06239 2-509 limits assumed): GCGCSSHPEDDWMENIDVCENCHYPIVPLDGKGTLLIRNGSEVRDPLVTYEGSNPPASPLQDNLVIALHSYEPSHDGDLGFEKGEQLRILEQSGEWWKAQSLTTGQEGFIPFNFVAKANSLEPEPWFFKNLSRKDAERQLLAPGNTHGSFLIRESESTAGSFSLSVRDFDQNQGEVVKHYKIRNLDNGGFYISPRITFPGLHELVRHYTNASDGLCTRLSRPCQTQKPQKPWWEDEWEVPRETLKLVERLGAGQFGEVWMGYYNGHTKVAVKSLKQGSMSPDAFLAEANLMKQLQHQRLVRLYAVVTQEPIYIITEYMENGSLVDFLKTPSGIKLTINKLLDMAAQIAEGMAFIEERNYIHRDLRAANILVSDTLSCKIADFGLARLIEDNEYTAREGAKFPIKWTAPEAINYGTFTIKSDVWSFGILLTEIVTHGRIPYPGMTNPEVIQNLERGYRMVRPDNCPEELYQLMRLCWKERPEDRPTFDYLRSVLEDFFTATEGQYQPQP
Serine/threonine-protein kinase Chk2 (Homo sapiens), sequence (O96017 whole entry): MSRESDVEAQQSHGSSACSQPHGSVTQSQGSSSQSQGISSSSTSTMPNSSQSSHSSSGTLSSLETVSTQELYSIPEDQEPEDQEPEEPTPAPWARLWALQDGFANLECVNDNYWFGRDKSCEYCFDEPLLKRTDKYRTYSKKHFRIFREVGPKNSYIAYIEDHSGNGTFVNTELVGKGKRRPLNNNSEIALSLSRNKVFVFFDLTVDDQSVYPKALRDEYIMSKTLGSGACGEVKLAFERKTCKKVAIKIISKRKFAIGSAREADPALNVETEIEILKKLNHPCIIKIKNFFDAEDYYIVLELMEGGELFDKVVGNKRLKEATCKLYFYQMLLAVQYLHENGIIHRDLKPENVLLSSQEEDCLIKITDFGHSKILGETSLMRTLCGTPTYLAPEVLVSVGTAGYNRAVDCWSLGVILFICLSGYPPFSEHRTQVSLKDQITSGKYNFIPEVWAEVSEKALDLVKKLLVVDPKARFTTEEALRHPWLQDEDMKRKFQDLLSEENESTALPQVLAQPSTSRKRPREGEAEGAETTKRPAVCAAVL
Serine/threonine-protein kinase N2 (Homo sapiens), sequence (Q16513 whole entry, looked up): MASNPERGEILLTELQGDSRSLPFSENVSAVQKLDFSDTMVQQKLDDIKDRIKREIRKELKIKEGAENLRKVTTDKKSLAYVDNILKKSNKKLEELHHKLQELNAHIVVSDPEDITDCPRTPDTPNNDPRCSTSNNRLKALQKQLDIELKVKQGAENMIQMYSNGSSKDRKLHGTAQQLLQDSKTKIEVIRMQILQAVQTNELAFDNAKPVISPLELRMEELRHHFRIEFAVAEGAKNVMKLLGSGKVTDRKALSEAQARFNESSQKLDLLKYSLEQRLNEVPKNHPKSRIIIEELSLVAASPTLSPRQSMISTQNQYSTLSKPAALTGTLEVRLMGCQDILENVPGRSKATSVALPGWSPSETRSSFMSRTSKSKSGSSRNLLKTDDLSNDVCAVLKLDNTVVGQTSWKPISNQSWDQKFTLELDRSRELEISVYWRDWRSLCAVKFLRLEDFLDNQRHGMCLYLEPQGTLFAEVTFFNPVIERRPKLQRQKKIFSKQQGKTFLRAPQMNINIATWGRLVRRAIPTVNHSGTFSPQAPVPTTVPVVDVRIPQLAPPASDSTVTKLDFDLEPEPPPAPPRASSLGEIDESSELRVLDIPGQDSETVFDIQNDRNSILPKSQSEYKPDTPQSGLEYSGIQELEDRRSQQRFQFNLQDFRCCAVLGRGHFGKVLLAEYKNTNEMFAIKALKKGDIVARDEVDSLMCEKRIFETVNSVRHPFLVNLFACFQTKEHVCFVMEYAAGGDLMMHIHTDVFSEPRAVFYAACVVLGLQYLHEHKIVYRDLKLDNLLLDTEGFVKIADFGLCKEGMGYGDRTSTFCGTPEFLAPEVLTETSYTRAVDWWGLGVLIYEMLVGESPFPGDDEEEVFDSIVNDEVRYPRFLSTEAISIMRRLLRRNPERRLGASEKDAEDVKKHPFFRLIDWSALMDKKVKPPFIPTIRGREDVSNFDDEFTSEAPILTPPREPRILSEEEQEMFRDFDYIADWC

For `O=C(N[C@@H](C1CC1)C(F)(F)F)c1cc(-c2cnn3cc(-c4ccc(F)cc4)cnc23)cs1`, the inhibition [1] was 0%, the fold change (FC) [2] was 0 and the fold change (FC) [3] was 0.04.

Work on `CNC(=O)c1ccccc1Oc1nc(Nc2cc(OC)c(OC)c(OC)c2)ncc1Br` yielded an inhibition [4] of 0% and a fold change (FC) [5] of 0.18.

`CC(C)[C@H](NC(=O)c1cc(-c2cnn3cc(-c4ccc(OCCN5CCCCC5)cc4)cnc23)cs1)C(F)(F)F` showed an inhibition [6] of 10%, an inhibition [7] of 0% and an inhibition [8] of 5%.
